Measured values published in ChEMBL document CHEMBL1145212, “Fluorinated diaryl sulfides as serotonin transporter ligands: synthesis, structure-activity relationship study, and in vivo evaluation of fluorine-18-labeled compounds as PET imaging agents” (J Med Chem, 2005).

Columns and labels:
Details in all cases: tested as the 18F-labelled form
[1] = molecular target: Sodium-dependent serotonin transporter (Rattus norvegicus) (UniProt P31652); assay: Specific binding of [18F]AFA in rat hippocampus after citalopram treatment; n=3; format: functional, tissue-based
Outline: (§1)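 Rats, three per group, were pretreated iv with blocker at 2 mg/kg in saline, or with saline as control, 10–15 min before tail-vein F-18 radioligand (about 20 µCi). Killed at 60 min and regional %ID/g determined. Specific binding = (region activity − cerebellum activity)/cerebellum activity; mean ± SD.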

Rattus norvegicus [2] = species: Rattus norvegicus; assay: Regional uptake of [18F]-AFA in frontal cortex of rat pretreated with compound 7c; n=3; format: functional, organism-based
Rattus norvegicus [3] = species: Rattus norvegicus; assay: Regional uptake of [18F]AFA in frontal cortex of rat pretreated with compound nisoxetine; n=3; format: functional, organism-based
Outline: (§2)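 Male Sprague-Dawley rats, three per group, received blocker (2 mg/kg iv in saline) or saline only (controls) 10–15 min before about 20 µCi of tail-vein F-18 radioligand. Killed 60 min after tracer. Blood and brain regions weighed and gamma-counted. %ID/g was decay- and tail-corrected; mean ± SD.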

Rattus norvegicus [4] = species: Rattus norvegicus; assay: Regional uptake of [18F]AFA in hypothalamus of rat pretreated with compound citalopram; n=3; format: functional, organism-based; outline: as §2
Rattus norvegicus [5] = species: Rattus norvegicus; assay: Regional uptake of [18F]AFA in thalamus of rat pretreated with compound 7c; n=3; format: functional, organism-based
Rattus norvegicus [6] = species: Rattus norvegicus; assay: Regional uptake of [18F]AFA in striatum of rat pretreated with compound citalopram; n=3; format: functional, organism-based; outline: as §2
Rattus norvegicus [7] = species: Rattus norvegicus; assay: Regional uptake of [18F]AFA in cerebellum of rat pretreated with compound nisoxetine; n=3; format: functional, organism-based; outline: as §2
[8] = molecular target: Sodium-dependent serotonin transporter (Rattus norvegicus) (UniProt P31652); assay: Specific binding of [18F]-AFA in rat striatum after citalopram treatment; n=3; format: functional, tissue-based; outline: as §1
Rattus norvegicus [9] = species: Rattus norvegicus; assay: Regional uptake of [18F]AFA in thalamus of rat pretreated with compound nisoxetine; n=3; format: functional, organism-based; outline: as §2
Rattus norvegicus [10] = species: Rattus norvegicus; assay: Regional uptake of [18F]AFA in cerebellum of rat pretreated with compound GBR-12935; n=3; format: functional, organism-based; outline: as §2
[11] = molecular target: Sodium-dependent serotonin transporter (Rattus norvegicus) (UniProt P31652); assay: Specific binding of [18F]-AFA in rat striatum after nisoxetine treatment; n=3; format: functional, tissue-based; outline: as §1
Rattus norvegicus [12] = species: Rattus norvegicus; assay: Regional uptake of [18F]AFA in blood of rat pretreated with compound nisoxetine; n=3; format: functional, organism-based; outline: as §2
Rattus norvegicus [13] = species: Rattus norvegicus; assay: Regional uptake of [18F]-AFA in blood of rat pretreated with compound citalopram; n=3; format: functional, organism-based; outline: as §2
Rattus norvegicus [14] = species: Rattus norvegicus; assay: Regional uptake of [18F]-AFA in hypothalamus of rat pretreated with compound nisoxetine; n=3; format: functional, organism-based; outline: as §2
[15] = molecular target: Sodium-dependent serotonin transporter (Rattus norvegicus) (UniProt P31652); assay: Specific binding of [18F]AFA in rat thalamus after GBR-12935 treatment; n=3; format: functional, tissue-based; outline: as §1
Rattus norvegicus [16] = species: Rattus norvegicus; assay: Regional uptake of [18F]AFA in frontal cortex of rat pretreated with compound citalopram; n=3; format: functional, organism-based; outline: as §2
[17] = molecular target: Sodium-dependent serotonin transporter (Rattus norvegicus) (UniProt P31652); assay: Specific binding of [18F]AFA in rat striatum after GBR-12935 treatment; n=3; format: functional, tissue-based; outline: as §1
Rattus norvegicus [18] = species: Rattus norvegicus; assay: Regional uptake of [18F]AFA in hippocampus of rat pretreated with compound 7c; n=3; format: functional, organism-based
[19] = molecular target: Sodium-dependent serotonin transporter (Rattus norvegicus) (UniProt P31652); assay: Specific binding of [18F]AFA in rat frontal cortex after GBR-12935 treatment; n=3; format: functional, tissue-based; outline: as §1
Rattus norvegicus [20] = species: Rattus norvegicus; assay: Regional uptake of [18F]AFA in hippocampus of rat pretreated with compound citalopram; n=3; format: functional, organism-based; outline: as §2
Rattus norvegicus [21] = species: Rattus norvegicus; assay: Regional uptake of [18F]AFA in hippocampus of rat pretreated with compound nisoxetine; n=3; format: functional, organism-based; outline: as §2
[22] = molecular target: Sodium-dependent serotonin transporter (Rattus norvegicus) (UniProt P31652); assay: Specific binding of [18F]AFA in rat hypothalamus after nisoxetine treatment; n=3; format: functional, tissue-based; outline: as §1
[23] = molecular target: Sodium-dependent serotonin transporter (Rattus norvegicus) (UniProt P31652); assay: Specific binding of [18F]AFA in rat frontal cortex after citalopram treatment; n=3; format: functional, tissue-based; outline: as §1
[24] = molecular target: Sodium-dependent serotonin transporter (Rattus norvegicus) (UniProt P31652); assay: Specific binding in rat hypothalamus at 120 min postinjection in vivo; format: functional, organism-based
Outline: (§3)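 Male Sprague-Dawley rats, n=3 per time point, received about 20 µCi of F-18 radioligand in saline iv by tail vein and were killed at 10–120 min. %ID/g was measured with decay and tail-residual correction. Hypothalamic specific binding = (%ID/g hypothalamus − %ID/g cerebellum)/%ID/g cerebellum; mean ± SD.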

Rattus norvegicus [25] = species: Rattus norvegicus; assay: Regional uptake of [18F]AFA in thalamus of rat pretreated with compound GBR-12935; n=3; format: functional, organism-based; outline: as §2
Rattus norvegicus [26] = species: Rattus norvegicus; assay: Regional uptake of [18F]AFA in hippocampus of rat pretreated with compound GBR-12935; n=3; format: functional, organism-based; outline: as §2
[27] = molecular target: Sodium-dependent serotonin transporter (Rattus norvegicus) (UniProt P31652); assay: Specific binding of [18F]AFA in rat hypothalamus after citalopram treatment; n=3; format: functional, tissue-based; outline: as §1
[28] = molecular target: Sodium-dependent serotonin transporter (Rattus norvegicus) (UniProt P31652); assay: Specific binding in rat hypothalamus at 10 min postinjection in vivo; format: functional, organism-based; outline: as §3
[29] = molecular target: Sodium-dependent serotonin transporter (Rattus norvegicus) (UniProt P31652); assay: Specific binding of [18F]AFA in rat thalamus after citalopram treatment; n=3; format: functional, tissue-based; outline: as §1
Rattus norvegicus [30] = species: Rattus norvegicus; assay: Regional uptake of [18F]AFA in hypothalamus of rat pretreated with compound GBR-12935; n=3; format: functional, organism-based; outline: as §2
[31] = molecular target: Sodium-dependent serotonin transporter (Rattus norvegicus) (UniProt P31652); assay: Specific binding of [18F]AFA in rat frontal cortex after nisoxetine treatment; n=3; format: functional, tissue-based; outline: as §1
Rattus norvegicus [32] = species: Rattus norvegicus; assay: Regional uptake of [18F]AFA in blood of rat pretreated with compound 7c; n=3; format: functional, organism-based
[33] = molecular target: Sodium-dependent serotonin transporter (Rattus norvegicus) (UniProt P31652); assay: Specific binding of [18F]AFA in rat thalamus after nisoxetine treatment; n=3; format: functional, tissue-based; outline: as §1
Rattus norvegicus [34] = species: Rattus norvegicus; assay: Regional uptake of [18F]AFA in hypothalamus of rat pretreated with compound 7c; n=3; format: functional, organism-based
Rattus norvegicus [35] = species: Rattus norvegicus; assay: Regional uptake of [18F]AFA in striatum of rat pretreated with compound nisoxetine; n=3; format: functional, organism-based; outline: as §2
[36] = molecular target: Sodium-dependent serotonin transporter (Rattus norvegicus) (UniProt P31652); assay: Specific binding in rat hypothalamus at 60 min postinjection in vivo; format: functional, organism-based; outline: as §3
[37] = molecular target: Sodium-dependent serotonin transporter (Rattus norvegicus) (UniProt P31652); assay: Specific binding of [18F]AFA in rat hypothalamus after GBR-12935 treatment; n=3; format: functional, tissue-based; outline: as §1
Rattus norvegicus [38] = species: Rattus norvegicus; assay: Regional uptake of [18F]AFA in striatum of rat pretreated with compound 7c; n=3; format: functional, organism-based
Rattus norvegicus [39] = species: Rattus norvegicus; assay: Regional uptake of [18F]-AFA in striatum of rat pretreated with compound GBR-12935; n=3; format: functional, organism-based; outline: as §2
Rattus norvegicus [40] = species: Rattus norvegicus; assay: Regional uptake of [18F]AFA in cerebellum of rat pretreated with compound 7c; n=3; format: functional, organism-based
[41] = molecular target: Sodium-dependent serotonin transporter (Rattus norvegicus) (UniProt P31652); assay: Specific binding in rat hypothalamus at 30 min postinjection in vivo; format: functional, organism-based; outline: as §3
[42] = molecular target: Sodium-dependent serotonin transporter (Rattus norvegicus) (UniProt P31652); assay: Specific binding of [18F]AFA in rat hippocampus after GBR-12935 treatment; n=3; format: functional, tissue-based; outline: as §1
Rattus norvegicus [43] = species: Rattus norvegicus; assay: Regional uptake of [18F]AFA in frontal cortex of rat pretreated with compound GBR-12935; n=3; format: functional, organism-based; outline: as §2
[44] = molecular target: Sodium-dependent serotonin transporter (Rattus norvegicus) (UniProt P31652); assay: Specific binding of [18F]AFA in rat hippocampus after nisoxetine treatment; n=3; format: functional, tissue-based; outline: as §1
Rattus norvegicus [45] = species: Rattus norvegicus; assay: Regional uptake of [18F]AFA in cerebellum of rat pretreated with compound citalopram; n=3; format: functional, organism-based; outline: as §2
Rattus norvegicus [46] = species: Rattus norvegicus; assay: Regional uptake of [18F]AFA in thalamus of rat pretreated with compound citalopram; n=3; format: functional, organism-based; outline: as §2
[47] = molecular target: Sodium-dependent serotonin transporter (Rattus norvegicus) (UniProt P31652); assay: Specific binding in rat hypothalamus at 90 min postinjection in vivo; format: functional, organism-based; outline: as §3
Rattus norvegicus [48] = species: Rattus norvegicus; assay: Regional uptake of [18F]-AFA in blood of rat pretreated with compound GBR-12935; n=3; format: functional, organism-based; outline: as §2

Sequence of Sodium-dependent serotonin transporter (Rattus norvegicus) (P31652 whole entry): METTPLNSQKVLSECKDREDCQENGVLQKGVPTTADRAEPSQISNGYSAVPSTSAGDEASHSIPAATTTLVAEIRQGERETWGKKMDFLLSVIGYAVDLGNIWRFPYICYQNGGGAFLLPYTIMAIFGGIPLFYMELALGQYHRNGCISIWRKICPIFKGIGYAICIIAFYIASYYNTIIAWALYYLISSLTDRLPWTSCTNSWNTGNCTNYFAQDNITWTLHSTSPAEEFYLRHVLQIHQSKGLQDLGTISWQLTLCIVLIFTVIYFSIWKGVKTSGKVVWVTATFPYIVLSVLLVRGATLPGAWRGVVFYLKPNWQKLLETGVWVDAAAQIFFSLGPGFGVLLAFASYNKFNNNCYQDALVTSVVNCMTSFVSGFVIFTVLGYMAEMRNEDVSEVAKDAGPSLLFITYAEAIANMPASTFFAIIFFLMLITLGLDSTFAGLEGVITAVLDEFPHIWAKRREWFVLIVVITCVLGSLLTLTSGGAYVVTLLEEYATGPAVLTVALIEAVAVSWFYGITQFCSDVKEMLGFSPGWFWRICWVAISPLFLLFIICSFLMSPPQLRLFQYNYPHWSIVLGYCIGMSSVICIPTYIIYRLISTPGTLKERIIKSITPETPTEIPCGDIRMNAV

With CN(C)Cc1ccccc1Sc1ccc(F)cc1N the Specific binding [1] was 0.81 %ID/g, the Uptake (Rattus norvegicus [2]) was 0.14 %ID/g and the Uptake (Rattus norvegicus [3]) was 0.36 %ID/g. The Uptake (Rattus norvegicus [4]) was 0.1 %ID/g, the Uptake (Rattus norvegicus [5]) was 0.15 %ID/g and the Uptake (Rattus norvegicus [6]) was 0.1 %ID/g. For the same molecule, the Uptake (Rattus norvegicus [7]) was 0.09 %ID/g, the Specific binding [8] was 0.6 %ID/g and the Uptake (Rattus norvegicus [9]) was 0.47 %ID/g. The Uptake (Rattus norvegicus [10]) was 0.09 %ID/g, the Specific binding [11] was 2.45 %ID/g and the Uptake (Rattus norvegicus [12]) was 0.1 %ID/g. The Uptake (Rattus norvegicus [13]) was 0.08 %ID/g, the Uptake (Rattus norvegicus [14]) was 0.48 %ID/g and the Specific binding [15] was 4.57 %ID/g. The Uptake (Rattus norvegicus [16]) was 0.11 %ID/g, the Specific binding [17] was 2.56 %ID/g and the Uptake (Rattus norvegicus [18]) was 0.13 %ID/g. For the same molecule, the Specific binding [19] was 2.81 %ID/g, the Uptake (Rattus norvegicus [20]) was 0.11 %ID/g and the Uptake (Rattus norvegicus [21]) was 0.28 %ID/g. The Specific binding [22] was 3.82 %ID/g, the Specific binding [23] was 0.64 %ID/g and the Specific binding (dimensionless ratio) [24] was 4.92. It also gave an Uptake (Rattus norvegicus [25]) of 0.36 %ID/g, an Uptake (Rattus norvegicus [26]) of 0.28 %ID/g and a Specific binding [27] of 0.65 %ID/g. For the same molecule, the Specific binding [28] was 0.89 %ID/g, the Specific binding [29] was 0.98 %ID/g and the Uptake (Rattus norvegicus [30]) was 0.43 %ID/g. For the same molecule, the Specific binding [31] was 2.88 %ID/g, the Uptake (Rattus norvegicus [32]) was 0.07 %ID/g and the Specific binding [33] was 3.53 %ID/g. For the same molecule, the Uptake (Rattus norvegicus [34]) was 0.13 %ID/g, the Uptake (Rattus norvegicus [35]) was 0.31 %ID/g and the Specific binding [36] was 4.09 %ID/g. For the same molecule, the Specific binding [37] was 4.3 %ID/g, the Uptake (Rattus norvegicus [38]) was 0.12 %ID/g and the Uptake (Rattus norvegicus [39]) was 0.28 %ID/g. For the same molecule, the Uptake (Rattus norvegicus [40]) was 0.06 %ID/g, the Specific binding [41] was 2.23 %ID/g and the Specific binding [42] was 2.21 %ID/g. The Uptake (Rattus norvegicus [43]) was 0.33 %ID/g, the Specific binding [44] was 1.96 %ID/g and the Uptake (Rattus norvegicus [45]) was 0.06 %ID/g. It also gave an Uptake (Rattus norvegicus [46]) of 0.13 %ID/g, a Specific binding (dimensionless ratio) [47] of 5.61 and an Uptake (Rattus norvegicus [48]) of 0.09 %ID/g.
